Only some compounds are listed: those with a hit (about 1.9% of all), similar ones and a draw of the others.
TbMetRS inhib – blocks T. brucei methionyl-tRNA synthetase activity | purified T. brucei MetRS, ATP depletion, Kinase-Glo luminescence | inhibition, % at 11.9 µM | 360,000 compounds, 0.4% hits;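 active = inhibition above a per-plate cutoff of the control wells' mean inhibition plus 3 SD, cut at about 5.5% in these data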;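 note: 0% = DMSO wells median and 100% = median of wells with control inhibitor compound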
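Material: T. brucei methionyl-tRNA synthetase, purified; reagent: substrates ATP, L-methionine and bulk Escherichia coli tRNA; dosing: 11.9 µM single point; timing: 15 min plus 2 h at 25 °C; detection: luminescence of leftover ATP; evaluation: % inhibition; control set: DMSO-only wells as low control; replicates: singlicate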
PLCg1 inh – blocks human PLC-gamma1 enzyme activity. inhibition, % at 12.2 µM. P19174. 370,000 compounds, 0.84% hits. purified PLC-gamma1, fluorogenic substrate, fluorescence
PLCb3 inh – blocks human PLC-beta3 enzyme activity; Purified PLC-beta3, fluorogenic substrate, fluorescence; inhibition, % at 12.2 µM; 370,000 compounds, 0.18% hits; AID 720704; in the data active = inhibition above about 11%;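 note: 0% = median of compound wells on plate and 100% = full blocker control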
HGIII-sPLA2 inh – Blocks human group III sPLA2 activity | Q9NZ20 | QFRET BODIPY PC-A2 liposome hydrolysis, fluorescence | inhibition, % at 12.2 µM | 370,000 compounds, 0.56% hits;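 active = inhibition above mean plus 3 SD of compounds lying within the high and low control bounds, cut at about 19% in these data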;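 note: 0% = median of test compound wells and 100% = no enzyme DMSO wells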
PLCgamma1 ctr – PLC-gamma1 inhibition, counter-screen for PLC-beta3 hits. shares compounds with PLCg1 inh. purified PLC-gamma1, fluorogenic substrate, fluorescence. inhibition, % at 12.3 µM. 3,300 compounds, 3.1% hits
PLCb3 confirm – confirmation of human PLC-beta3 inhibitors; shares compounds with PLCg1 inh; purified PLC-beta3, fluorogenic substrate fluorescence; inhibition, % at 12.3 µM; 3,300 compounds, 1% hits; in the data active = inhibition above about 11%
Starred values were filed as active, the others as inactive; . = not tested or not shown; ! = a repeat was not active. Cut-off read from the data, not from the text of the source, unless noted: active = inhibition above about 9.5%; inactive = the rest.

SMILES	TbMetRS inhib	PLCg1 inh	PLCb3 inh	HGIII-sPLA2 inh	PLCgamma1 ctr	PLCb3 confirm
COc1ccc(CC(=O)Nc2nc3ccccc3[nH]2)cc1	-0.5	-0.1	2.5	-1.0	.	.
O=C1NC(=O)c2cc(Oc3ccc([N+](=O)[O-])cc3)ccc21	2.4	11.2*	10.7*	7.9	-4.8	-1.6
NC(=S)Cc1ccc(Cl)cc1Cl	1.6	-0.8	-5.0	11.3	.	.
Cn1c(SCC(=O)NCc2ccco2)nnc1-c1ccc(S(=O)(=O)N2CCOCC2)cc1	-0.2	0.3	0.0	-2.6	.	.
O=C(NS(=O)(=O)c1cccc(F)c1)[C@H]1O[C@@H](n2ccc(=O)[nH]c2=O)[C@H](O)[C@@H]1O	.	3.8	3.8	3.1	.	.
CC(C)(C)S(=O)N1C[C@H]2CC(=O)C(CCO)=C2[C@@H]1CCO (stereo not given in full)	.	8.5	4.7	6.7	.	.
O=C(CSc1ccc(F)cc1)NC(=O)NCc1ccccc1	-0.4	10.2*	0.6	-3.1	-0.3	-4.4
O=S1(=O)C[C@@H](N2CC[C@@H](O)C2)[C@H](COCc2ccccc2)N1	-0.3	10.2*	10.2	9.7	-0.9	-0.9
COc1cccc(OCc2nnc(SCC(=O)N3c4ccccc4Sc4ccc(Cl)cc43)o2)c1	0.4	8.0	4.6	-1.1	.	.
CSCC[C@H](NC(=O)c1cccc(S(=O)(=O)N2CCCCCC2)c1)c1nc2ccccc2[nH]1	0.1	-0.5	4.2	-15.4	.	.
O=C(NCCCN1CCOCC1)C(=O)NCc1ccccc1	-0.7	-2.2	-4.9	0.6	.	.
Clc1cccc(CN2CCC(Cc3ccccc3)CC2)c1	-0.8	1.7	2.8	3.5	.	.
O=C(Nc1ccccc1)C1C2CCC3C(CCC21)C3(Cl)Cl (stereo not given)	0.1	10.8*	7.7	1.3	0.0	-1.4
CCOc1ccc(NC(=O)CSCc2cnn(-c3ccccc3)c2-n2cccc2)cc1	-0.9	10.1*	-4.6	-13.5	0.7	-6.9
O=C(NCCCN1CCOCC1)c1ccccc1	-0.9	11.9*	5.5	8.5	-2.3	2.2
O=S1(=O)CC(N2CCSCC2)CN1Cc1cn(Cc2ccc(C(F)(F)F)cc2)nn1 (stereo not given)	0.1	13.0*	6.5	12.2	-3.2	1.1
COC(=O)C[C@@H]1CC[C@H]2[C@@H](COc3ccc(NC(=O)Nc4ccccc4C)cc3C(=O)N2C)O1	.	3.2	4.5	4.3	.	.
CCC1CCCCN1C(=O)n1ncc(C(O)(c2ccccc2)c2ccccc2)n1 (stereo not given)	.	0.0	-2.5	-10.1	.	.
CN(C(=O)COC(=O)C1CCN(S(=O)(=O)c2ccc3c(c2)OCCO3)CC1)C1CCS(=O)(=O)C1 (stereo not given)	-0.1	13.7*	-0.1	3.7	-0.4	2.7
S=C(NCc1ccc(Cl)cc1)OC1CCC12CCC(c1ccccc1)CC2 (stereo not given)	.	0.0	0.6	4.3	.	.
Cc1occc1C(=O)N/N=C/c1ccc(-c2ccccc2)cc1	-3.1	-2.0	-10.2	4.0	.	.
Cc1ccc[n+](-c2[nH]c(=O)sc2/C=N/NC(=O)c2ccccc2[O-])c1	0.4	14.3*	1.2	1.2	2.9	-0.6
CCn1c(O)c(N=NC(=O)CNC(=O)c2ccco2)c2ccccc21	-0.6	-1.4	0.8	2.2	.	.
Cc1ccc(N2CC(C(=O)OCC(=O)NNC(=O)c3ccccc3)CC2=O)cc1 (stereo not given)	-0.5	10.7*	-4.0	5.8	3.0	2.8
CNC(=O)C(=O)Nc1c(C)cc(C)cc1C	-0.4	6.7	12.3*	5.0	-7.3	-5.5
SMILES	TbMetRS inhib	PLCg1 inh	PLCb3 inh	HGIII-sPLA2 inh	PLCgamma1 ctr	PLCb3 confirm
COc1ccccc1C(=O)N1CC(=O)Nc2ccc(F)cc2C1c1ccccc1 (stereo not given)	-1.4	9.6*	3.4	12.3	-9.5	-2.1
COc1ccc(CNC(=O)C2CCN(S(=O)(=O)c3cccc4nsnc34)CC2)cc1	-0.2	11.0*	-3.9	8.3	-6.8	-3.3
COc1ccc(C(=O)COC(=O)[C@H](C)Nc2ccc(C(F)(F)F)cc2[N+](=O)[O-])cc1	-0.4	11.5*	6.3	8.1	-0.8	-2.9
C#CCCN([C@H](C(=O)OC)C(C)CC)S(=O)(=O)c1ccccc1Br (stereo not given in full)	.	2.9	1.8	-0.7	.	.
COc1ccc(S[C@]2(C(=O)NCCc3ccccc3)CC(=O)N[C@@H]2c2ccc(OC)cc2)cc1	.	5.1	7.5	-1.8	.	.
CN=C1SC(CC(=O)NCCc2ccc(OC)c(OC)c2)C(=O)N1C (stereo not given)	-0.2	11.1*!	12.7*!	-1.1	9.5*	5.8
Cc1cc(C)cc(N(CCC#N)C(=O)CSc2nc3ccccc3c(=O)[nH]2)c1	-0.2	9.8*	-2.9	3.6	-2.8	-0.5
O=C(O)c1ccc(-n2c(-c3cc(-c4ccco4)[nH]n3)n[nH]c2=S)cc1	0.6	31.4*	8.9	-3.5	22.6*	9.7
O=C(NCCc1ccccc1)C(=O)NN=C1CCCC1	-0.4	9.7*	2.6	10.0	-3.0	-1.5
CCc1cccc2c1NC1(CCCC1)CC2C (stereo not given)	-1.1	10.3*	4.4	5.5	3.9	-4.1
CCC(CC)c1nnc(NC(=O)c2cc(C(=O)OC)cc([N+](=O)[O-])c2)s1	-0.4	11.8*	-0.1	-11.4	-4.3	-1.9
Cc1ccccc1CSc1n[nH]c(NS(=O)(=O)c2ccccc2)n1	0.0	10.4*	5.0	-3.1	5.6	1.0
C=CC[C@@H](CC(=O)N[C@@H](CO)Cc1ccccc1)C(=O)N[C@H](COC(=O)[C@H](CC=C)CC(=O)OC(C)(C)C)Cc1c[nH]c2ccccc12	-0.4	6.4	3.3	-68.1	.	.
Cc1cnc(NC(=O)CSc2nnc3ncccn23)s1	-0.2	3.9	-5.0	4.1	.	.
COc1ccc(NC(=O)NNC(=O)CCn2nc(C)c([N+](=O)[O-])c2C)cc1OC	.	0.4	4.1	1.5	.	.
CCOC(=O)/C(C#N)=C1/C=CN(c2ccccc2)C=N1	-0.1	10.8*	6.2	4.8	7.3	7.0
C=CCC[C@@H](Cc1ccc(F)cc1)C(=O)OC[C@@H](NC(=O)[C@@H](CC=C)CC(=O)N(CCO)Cc1ccccc1)c1ccccc1	0.2	14.3*	6.9	-36.6	-6.9	-4.5
Cc1ccc2[nH]c3c(NCc4ccccc4)ncnc3c2c1	.	-53.6	-84.6	-17.1	.	.

Source: PubChem (The Scripps Research Institute Molecular Screening Center)
